# From ChEMBL document CHEMBL4706580, “4-Amino-1,2,4-triazole-3-thione-derived Schiff bases as metallo-β-lactamase inhibitors” (Eur J Med Chem, 2020)
# The source made the active and inactive calls. The rule behind the calls is not given here.
# Columns and labels:
# [1] = Inhibition of beta-lactamase VIM-2 (unknown origin) expressed in Escherichia coli LZ2310 assessed as potentiation of cefoxitin antibacterial activity by measuring cefoxitin induced diameter of inhibition zone at 320 uM incubated for 18 hrs by disk diffusion method (reference value: 14 mm)
# In short: (§1)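 Efflux-deficient E. coli LZ2310 (NorE, MdfA, AcrA knocked out) carrying pLB-II with the cloned MBL gene. Mueller-Hinton, CLSI disk diffusion; antibiotic disks (30 µg cefoxitin for VIM-2, 10 µg ampicillin for VIM-4, 30 µg ceftazidime for NDM-1/IMP-1) loaded with inhibitor in DMSO (≤15 µL). Zone diameter after 18 h, 35 ± 1 °C; DMSO and 220 µg EDTA controls. Triplicate.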
# [2] = Inhibition of beta-lactamase IMP-1 (unknown origin) expressed in Escherichia coli BL21(DE3) using imipenem as substrate by measuring substrate hydrolysis at 200 uM by spectrophotometric analysis
# In short: (§2)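 Purified enzyme (overproduced in E. coli BL21(DE3), pET-9a; ion-exchange and gel filtration), 1-70 nM final. Reporter substrate 150 μM imipenem, read at 300 nm, 30 °C, 50 mM HEPES pH 7.5. Single-point screen at 100 or 200 μM; Ki from v0/vi vs [I] (0.5–1,000 μM final) assuming competitive inhibition, or Dixon plot. Triplicate.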
# [3] = Inhibition of beta-lactamase IMP-1 (unknown origin) expressed in Escherichia coli BL21(DE3) using imipenem as substrate by measuring substrate hydrolysis at 100 uM by spectrophotometric analysis; in short: as §2
# [4] = Inhibition of beta-lactamase NDM1 (unknown origin) expressed in Escherichia coli BL21(DE3) using cefotaxime/nitrocefin as substrate by measuring substrate hydrolysis at 200 uM by spectrophotometric analysis
# [5] = Inhibition of beta-lactamase NDM1 (unknown origin) expressed in Escherichia coli BL21(DE3) using cefotaxime/nitrocefin as substrate by measuring substrate hydrolysis at 100 uM by spectrophotometric analysis
# [6] = Inhibition of beta-lactamase VIM-2 (unknown origin) expressed in Escherichia coli XL-1 assessed as potentiation of cefoxitin antibacterial activity by measuring cefoxitin induced diameter of inhibition zone at 320 uM incubated for 18 hrs by disk diffusion method (reference value: 8 mm)
# In short: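 Wild-type efflux E. coli XL-1 Blue transformed with pLB-II-VIM-2. Mueller-Hinton disk diffusion per CLSI, 30 µg cefoxitin disks loaded with inhibitor dissolved in DMSO (≤15 µL). Growth-inhibition zone measured after 18 h at 35 ± 1 °C; DMSO negative and 220 µg EDTA positive controls. Triplicate.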
# [7] = Inhibition of beta-lactamase VIM2 (unknown origin) expressed in Escherichia coli BL21(DE3) using imipenem as substrate by measuring substrate hydrolysis by spectrophotometric analysis; in short: as §2
# [8] = Inhibition of beta-lactamase VIM4 (unknown origin) expressed in Escherichia coli BL21(DE3) using imipenem as substrate by measuring substrate hydrolysis by spectrophotometric analysis; in short: as §2
# [9] = Inhibition of beta-lactamase L1 (unknown origin) expressed in Escherichia coli BL21(DE3) using nitrocefin as substrate by measuring substrate hydrolysis at 100 uM preincubated for 30 mins by spectrophotometric analysis
# In short: (§3)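 Enzyme 0.2–0.8 nM in 25 mM HEPES pH 7.5 with 50 μM ZnCl2 final, pre-incubated 30 min at 21 °C with inhibitor (100 μM screen). Nitrocefin 100 μM final, read at 482 nm, 30 °C. Residual activity vs three uninhibited samples; Ki (1–100 μM inhibitor) from Hanes linearization, competitive model. Triplicate.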
# [10] = Inhibition of beta-lactamase IMP-1 (unknown origin) expressed in Escherichia coli LZ2310 assessed as potentiation of ceftazidime antibacterial activity by measuring ceftazidime induced diameter of inhibition zone at 320 uM incubated for 18 hrs by disk diffusion method (reference value: 9 mm); in short: as §1
# [11] = Binding affinity to beta-lactamase VIM-2 expressed in Escherichia coli BL21(DE3) assessed as association constant at 25 degC by isothermal titration calorimetry
# In short: (§4)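 VIM-2 (19 μM) in 10 mM HEPES-NaOH, 0.15 M NaCl, 50 μM ZnSO4, pH 7.5, DMSO matched to ligand (1-2% final). One 0.5 μl then 19 × 2 μl injections of compound (200-400 μM), 150 s apart, 25 °C. Buffer dilution heats subtracted; nonlinear least-squares fit for n, Ka, ΔH; compound concentration adjusted in fitting so n ≈ 1.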
# [12] = Binding affinity to beta-lactamase VIM-2 expressed in Escherichia coli BL21(DE3) assessed as dissociation constant at 25 degC by isothermal titration calorimetry; in short: as §4
# [13] = Binding affinity to beta-lactamase VIM-2 expressed in Escherichia coli BL21(DE3) assessed as change in entropy at 25 degC by isothermal titration calorimetry; in short: as §4
# [14] = Inhibition of beta-lactamase VIM-2 (unknown origin) expressed in Escherichia coli LZ2310 assessed as potentiation of cefoxitin antibacterial activity by measuring cefoxitin induced diameter of inhibition zone at 40 uM incubated for 18 hrs by disk diffusion method (reference value: 14 mm); in short: as §1
# [15] = Binding affinity to beta-lactamase VIM-2 expressed in Escherichia coli BL21(DE3) assessed as Gibbs free energy at 25 degC by isothermal titration calorimetry; in short: as §4
# [16] = Binding affinity to beta-lactamase VIM-2 expressed in Escherichia coli BL21(DE3) assessed as change in enthalpy at 25 degC by isothermal titration calorimetry; in short: as §4
# [17] = Inhibition of beta-lactamase CphA (unknown origin) expressed in Escherichia coli BL21(DE3) using imipenem as substrate by measuring substrate hydrolysis by spectrophotometric analysis
# In short: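 Enzyme 0.2–0.8 nM in 15 mM cacodylate pH 6.5, no added zinc, pre-incubated 30 min at 21 °C with inhibitor (100 μM screen). Imipenem substrate added from 10 mM stock; hydrolysis at 300 nm, 30 °C. Residual activity vs three uninhibited samples; Ki (1–100 μM inhibitor) by Hanes linearization, competitive model. Triplicate.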
# [18] = Inhibition of beta-lactamase NDM1 (unknown origin) expressed in Escherichia coli BL21(DE3) using cefotaxime/nitrocefin as substrate by measuring substrate hydrolysis by spectrophotometric analysis
# In short: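 His-tagged enzyme from E. coli BL21(DE3) pET-15b, affinity-purified, 1-70 nM final. Reporter substrate 120 μM cefotaxime (260 nm) or 100 μM nitrocefin (482 nm), 30 °C, 50 mM HEPES pH 7.5. Inhibitor 0.5–1,000 μM final; competitive Ki from v0/vi vs [I] slope or Dixon plot. Triplicate.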
# [19] = Inhibition of beta-lactamase L1 (unknown origin) expressed in Escherichia coli BL21(DE3) using nitrocefin as substrate by measuring substrate hydrolysis preincubated for 30 mins by spectrophotometric analysis; in short: as §3
# [20] = target: Hydroxyacylglutathione hydrolase (Homo sapiens); assay: Inhibition of human Glyoxalase II expressed in Escherichia coli BL21 (DE3)
# [21] = Inhibition of beta-lactamase IMP-1 (unknown origin) expressed in Escherichia coli BL21(DE3) using imipenem as substrate by measuring substrate hydrolysis by spectrophotometric analysis; in short: as §2
# [22] = Inhibition of beta-lactamase VIM2 (unknown origin) expressed in Escherichia coli BL21(DE3) using imipenem as substrate by measuring substrate hydrolysis at 100 uM by spectrophotometric analysis; in short: as §2
# [23] = Inhibition of beta-lactamase VIM4 (unknown origin) expressed in Escherichia coli BL21(DE3) using imipenem as substrate by measuring substrate hydrolysis at 100 uM by spectrophotometric analysis; in short: as §2
# [24] = Inhibition of beta-lactamase L1 (unknown origin) expressed in Escherichia coli BL21(DE3) using nitrocefin as substrate by measuring substrate hydrolysis at 200 uM preincubated for 30 mins by spectrophotometric analysis
# [25] = Inhibition of beta-lactamase VIM4 (unknown origin) expressed in Escherichia coli BL21(DE3) using imipenem as substrate by measuring substrate hydrolysis at 200 uM by spectrophotometric analysis; in short: as §2
# [26] = Inhibition of beta-lactamase VIM2 (unknown origin) expressed in Escherichia coli BL21(DE3) using imipenem as substrate by measuring substrate hydrolysis at 200 uM by spectrophotometric analysis; in short: as §2
# [27] = Inhibition of beta-lactamase VIM-2 (unknown origin) expressed in Escherichia coli LZ2310 assessed as potentiation of cefoxitin antibacterial activity by measuring cefoxitin induced diameter of inhibition zone at 80 uM incubated for 18 hrs by disk diffusion method (reference value: 14 mm); in short: as §1
# [28] = Inhibition of beta-lactamase NDM-1 (unknown origin) expressed in Escherichia coli LZ2310 assessed as potentiation of ceftazidime antibacterial activity by measuring ceftazidime induced diameter of inhibition zone at 80 uM incubated for 18 hrs by disk diffusion method (reference value: 15 mm); in short: as §1
Compound,inhibition zone (IZ) [1],inhibition [2],inhibition [3],inhibition [5],inhibition zone (IZ) [6],Ki [7],Ki [8],inhibition [9],inhibition zone (IZ) [10],Ki [18],Ki [21],inhibition [24],other results
O=C(O)c1ccccc1/C=N/n1c(-c2ccccc2O)n[nH]c1=S,17 mm,inactive,inactive,inactive,10 mm,2.2 µM,3 µM,40%,12 mm,–,–,–,inhibition [4]: inactive
O=C(O)c1ccccc1/C=N/n1c(-c2ccccc2)n[nH]c1=S,–,inactive,inactive,–,–,2.7 µM,1.4 µM,–,–,38 µM,–,–,Ka [11]: 1.9 10^6/M; Kd [12]: 0.519 µM; -TdeltaS [13]: 4.9 kcal/mol; inhibition zone (IZ) [14]: 20 mm; deltaG [15]: -8.5 kcal/mol; deltaH [16]: -3.6 kcal/mol; Ki [17]: 58 µM; Ki [19]: 5 µM; IC50 [20]: 25.5 µM
S=c1[nH]nc(-c2ccc(-c3ccccc3)cc2)n1/N=C/c1ccc(OCc2ccccc2)cc1,16 mm,–,–,64%,10 mm,–,–,inactive,11 mm,–,11.4 µM,inactive,inhibition [22]: inactive; inhibition [23]: inactive; inhibition [25]: inactive; inhibition [26]: inactive
Oc1ccc(/C=N/n2c(-c3ccccc3-c3ccccc3)n[nH]c2=S)c(O)c1,–,–,–,–,–,4.5 µM,9 µM,inactive,–,6.4 µM,12 µM,inactive,inhibition zone (IZ) [27]: 14 mm; inhibition zone (IZ) [28]: 15 mm
